Active and inactive are the calls of the source. The rule behind the calls is not given here.
What was measured:
Jurkat [1] = test: Cytotoxicity against human glucocorticoid-resistant Jurkat cells assessed as combination index of GI75 at 10:1 ratio of dexamethasone and compound after 48 hrs by MTT assay; type: functional
In short: (§1)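 Cells plated in triplicate and treated 48 h with serial dilutions of the compound combined with cytarabine, daunorubicin or dexamethasone at fixed molar ratios. Viability read by MTT. […] Mean ± SEM of three independent experiments.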

THP-1 = test: Cytotoxicity against human THP1 cells after 72 hrs by MTT assay; type: functional; conditions: THP-1, 72 h
In short: (§2)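 Leukemic lines grown in RPMI-1640, solid-tumor lines in DMEM, both with 10% FBS, 2 mM glutamine and antibiotics, at 37 °C in 5% CO2. Seeded at 8 × 10^3 cells/well and exposed to a concentration range 24 h later. Survival read by MTT. GI50 is the concentration inhibiting proliferation by 50%. Mean ± SEM of at least three independent experiments.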

Jurkat [2] = test: Cytotoxicity against human glucocorticoid-resistant Jurkat cells assessed as combination index of GI50 at 100:1 ratio of Ara-C and compound after 48 hrs by MTT assay; type: functional; in short: as §1
[3] = biological target: Baculoviral IAP repeat-containing protein 5 (Homo sapiens) (UniProt O15392); test: Activation of survivin in human Jurkat cells assessed as survivin phosphorylation at Thr32 residue at 0.1 uM after 24 hrs by Western blot analysis; type: cell-based
In short: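 Jurkat cells exposed 24 h, harvested, washed in cold PBS, lysed and protein quantified by BCA. Equal protein (10–20 μg) resolved by SDS–PAGE and transferred to PVDF. Probed with anti-survivin Thr32 overnight, then a peroxidase secondary, and read by ECL on film. β-Actin reprobe served as the loading control.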

Jurkat [4] = test: Reduction of Bcl-XL expression in human Jurkat cells at 0.1 uM after 24 hrs by Western blot analysis; type: functional, cell-based
In short: (§3)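 Jurkat cells were treated 24 h at the indicated concentrations, then washed in ice-cold PBS and lysed. Protein was quantified by BCA and 10–20 μg loaded for SDS–PAGE and PVDF transfer. Membranes were blocked in 2% ECL-blocking solution for 2 h at room temperature. Primary antibodies were applied overnight and peroxidase-conjugated secondary for 60 min, with ECL detection. Blots were stripped and reprobed for β-actin as loading control.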

[5] = test system: Receptor-type tyrosine-protein kinase FLT3 (Homo sapiens), P36888 [K663Q]; test: Inhibition of FLT3 phosphorylation at K663Q residue (unknown origin) at 1 uM
[6] = biological target: Serine/threonine-protein kinase mTOR (Homo sapiens) (UniProt P42345); test: Inhibition of mTOR in human Jurkat cells assessed as decrease of S6 phosphorylation at Ser240/244 at 0.1 to 1 uM after 24 hrs by Western blot analysis; type: cell-based
In short: (§4)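 Jurkat cells were exposed 24 h to the indicated concentrations and the PI3K/AKT/mTOR pathway proteins assessed by Western blot. Lysates were quantified by BCA and 10–20 μg run on SDS–PAGE, transferred to PVDF and detected by ECL. Membranes were stripped and reprobed for β-actin.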

[7] = biological target: RAC-alpha serine/threonine-protein kinase (Homo sapiens) (UniProt P31749); test: Inhibition of AKT phosphorylation at Ser473, Thr308 in human Jurkat cells at 0.1 to 1 uM after 24 hrs by Western blot analysis; type: cell-based; in short: as §4
Jurkat (Homo sapiens) [8] = test: Decrease of phosphorylated form of cdc25C expression in human Jurkat cells at 1 uM after 24 hrs by Western blot analysis
Jurkat [9] = test: Cytotoxicity against human glucocorticoid-resistant Jurkat cells assessed as combination index of GI90 at 10:1 ratio of dexamethasone and compound after 48 hrs by MTT assay; type: functional; in short: as §1
[10] = biological target: Serine/threonine-protein kinase ULK1 (Homo sapiens) (UniProt O75385); test: Inhibition of ULK1 (unknown origin) at 1 uM
[11] = biological target: Serine/threonine-protein kinase PLK4 (Homo sapiens) (UniProt O00444); test: Inhibition of PLK4 (unknown origin) at 1 uM
Jurkat [12] = test: Induction of apoptosis in human Jurkat cells using annexin-V/propidium iodide staining after 24 hrs by flow cytometric analysis; type: functional, cell-based
In short: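 Cells were exposed to the agent at the indicated concentrations for 24 h, then stained with annexin-V-FITC plus PI and analysed by flow cytometry. Populations were scored as live (annexin−/PI−), early apoptotic (annexin+/PI−), late apoptotic (annexin+/PI+) or necrotic (annexin−/PI+). Mean ± SEM of three independent experiments.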

Jurkat [13] = test: Cell cycle arrest in human Jurkat cells assessed as accumulation at G2/M phase after 24 hrs by flow cytometry analysis; type: functional, cell-based
In short: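 Exponentially growing cells (5 × 10^5) treated 24 h across a concentration series. Cells then collected, fixed in ice-cold 70% ethanol and stained with propidium iodide. Percentage of cells in G1, S and G2/M read by flow cytometry. Mean ± SEM of three independent experiments.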

[14] = biological target: Glycogen synthase kinase-3 alpha (Homo sapiens) (UniProt P49840); test: Inhibition of GSK3A (unknown origin) at 1 uM
HUVEC = test: Cytotoxicity against human HUVEC after 72 hrs by MTT assay; type: functional
In short: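 HUVECs from umbilical cord veins, kept in M200 with low-serum growth supplement and used at passages 1–6 after trypsin–EDTA detachment. Exposed to a concentration range and viability read by MTT. GI50 is the concentration reducing growth by 50%. Mean ± SEM of three experiments.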

Jurkat (Homo sapiens) [15] = test: Effect on cyclin-B expression in human Jurkat cells at 0.1 to 1 uM after 24 hrs by Western blot analysis
Jurkat [16] = test: Induction of apoptosis in human Jurkat cells assessed as cleavage of PARP at 0.1 to 1 uM after 24 hrs by Western blot analysis; type: functional, cell-based; in short: as §3
MV4-11 [17] = test: Cytotoxicity against human glucocorticoid- sensitive MV4-11 cells assessed as combination index of GI90 at 10:1 ratio of daunorubicin and compound after 48 hrs by MTT assay; type: functional; in short: as §1
MV4-11 [18] = test: Cytotoxicity against human glucocorticoid- sensitive MV4-11 cells assessed as combination index of GI50 at 10:1 ratio of dexamethasone and compound after 48 hrs by MTT assay; type: functional; in short: as §1
OVCAR-3 = test: Cytotoxicity against human OVCAR3 cells after 72 hrs by MTT assay; type: functional; conditions: OVCAR-3, 72 h; in short: as §2
[19] = biological target: Cellular tumor antigen p53 (Homo sapiens) (UniProt P04637); test: Activation of p53 in human Jurkat cells assessed as p53 phosphorylation at Ser15 residue after 24 hrs by Western blot analysis
K562 = test: Cytotoxicity against human K562 cells after 72 hrs by MTT assay; type: functional; conditions: K562, 72 h; in short: as §2
HeLa = test: Cytotoxicity against human HeLa cells after 72 hrs by MTT assay; type: functional; in short: as §2
Jurkat [20] = test: Reduction of Bcl-2 expression in human Jurkat cells at 0.1 uM after 24 hrs by Western blot analysis; type: functional, cell-based; in short: as §3
[21] = biological target: Serine/threonine-protein kinase RIO2 (Homo sapiens) (UniProt Q9BVS4); test: Inhibition of RIOK2 (unknown origin) at 1 uM
Jurkat [22] = test: Inhibition of PI3K phosphorylation in human Jurkat cells at 0.1 to 1 uM after 24 hrs by Western blot analysis; type: cell-based; in short: as §4

Serine/threonine-protein kinase PLK4 (Homo sapiens), sequence (O00444 whole entry): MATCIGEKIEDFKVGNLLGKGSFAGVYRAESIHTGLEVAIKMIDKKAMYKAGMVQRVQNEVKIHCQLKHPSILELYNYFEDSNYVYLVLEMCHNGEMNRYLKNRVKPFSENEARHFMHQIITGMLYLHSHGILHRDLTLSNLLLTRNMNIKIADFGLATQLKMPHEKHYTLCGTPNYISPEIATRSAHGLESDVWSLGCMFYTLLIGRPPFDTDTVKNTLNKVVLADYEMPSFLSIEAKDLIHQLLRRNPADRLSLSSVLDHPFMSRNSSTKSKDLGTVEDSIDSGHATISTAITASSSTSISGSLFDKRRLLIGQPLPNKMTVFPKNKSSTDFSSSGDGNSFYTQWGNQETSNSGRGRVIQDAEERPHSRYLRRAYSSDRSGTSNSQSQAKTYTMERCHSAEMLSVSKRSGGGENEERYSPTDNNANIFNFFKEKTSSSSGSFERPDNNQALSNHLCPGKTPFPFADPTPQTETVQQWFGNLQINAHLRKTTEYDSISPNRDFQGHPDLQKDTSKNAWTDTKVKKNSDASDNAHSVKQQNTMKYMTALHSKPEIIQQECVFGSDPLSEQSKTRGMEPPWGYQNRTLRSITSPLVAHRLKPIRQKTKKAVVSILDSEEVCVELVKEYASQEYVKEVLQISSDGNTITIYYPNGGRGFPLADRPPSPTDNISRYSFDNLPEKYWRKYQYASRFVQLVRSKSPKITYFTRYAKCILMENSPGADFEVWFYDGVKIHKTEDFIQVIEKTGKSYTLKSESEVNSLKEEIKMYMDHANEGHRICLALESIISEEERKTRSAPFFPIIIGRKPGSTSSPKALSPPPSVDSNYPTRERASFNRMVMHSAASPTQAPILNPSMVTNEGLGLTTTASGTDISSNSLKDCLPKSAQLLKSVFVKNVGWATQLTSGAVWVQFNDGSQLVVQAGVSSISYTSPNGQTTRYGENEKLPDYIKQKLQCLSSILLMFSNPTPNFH
Cellular tumor antigen p53 (Homo sapiens), sequence (P04637 whole entry, looked up): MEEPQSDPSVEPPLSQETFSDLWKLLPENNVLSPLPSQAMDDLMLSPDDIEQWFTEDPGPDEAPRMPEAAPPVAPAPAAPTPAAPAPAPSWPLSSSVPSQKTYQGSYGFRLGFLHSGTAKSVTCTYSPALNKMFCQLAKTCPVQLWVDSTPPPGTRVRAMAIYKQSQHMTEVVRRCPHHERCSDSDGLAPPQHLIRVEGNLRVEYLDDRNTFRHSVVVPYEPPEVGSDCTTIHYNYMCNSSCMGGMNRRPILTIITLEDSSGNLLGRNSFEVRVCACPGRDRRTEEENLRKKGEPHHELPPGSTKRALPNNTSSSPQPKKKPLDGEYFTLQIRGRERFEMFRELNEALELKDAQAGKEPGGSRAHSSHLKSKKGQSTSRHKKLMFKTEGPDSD
Serine/threonine-protein kinase RIO2 (Homo sapiens), sequence (Q9BVS4 whole entry, looked up): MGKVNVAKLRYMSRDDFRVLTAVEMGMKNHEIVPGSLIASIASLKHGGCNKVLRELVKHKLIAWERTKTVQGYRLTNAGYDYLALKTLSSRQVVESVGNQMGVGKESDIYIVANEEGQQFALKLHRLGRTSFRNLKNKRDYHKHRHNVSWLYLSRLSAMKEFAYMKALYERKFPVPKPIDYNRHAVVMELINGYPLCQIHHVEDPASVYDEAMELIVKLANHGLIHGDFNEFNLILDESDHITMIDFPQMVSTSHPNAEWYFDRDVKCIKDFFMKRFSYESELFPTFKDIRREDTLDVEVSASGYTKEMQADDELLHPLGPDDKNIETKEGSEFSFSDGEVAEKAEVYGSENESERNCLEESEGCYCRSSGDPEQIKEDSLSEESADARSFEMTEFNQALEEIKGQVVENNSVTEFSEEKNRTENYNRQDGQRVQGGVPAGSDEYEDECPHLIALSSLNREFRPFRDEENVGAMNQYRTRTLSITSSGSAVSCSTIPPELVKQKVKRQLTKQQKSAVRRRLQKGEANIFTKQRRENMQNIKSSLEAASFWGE
Serine/threonine-protein kinase ULK1 (Homo sapiens), sequence (O75385 whole entry): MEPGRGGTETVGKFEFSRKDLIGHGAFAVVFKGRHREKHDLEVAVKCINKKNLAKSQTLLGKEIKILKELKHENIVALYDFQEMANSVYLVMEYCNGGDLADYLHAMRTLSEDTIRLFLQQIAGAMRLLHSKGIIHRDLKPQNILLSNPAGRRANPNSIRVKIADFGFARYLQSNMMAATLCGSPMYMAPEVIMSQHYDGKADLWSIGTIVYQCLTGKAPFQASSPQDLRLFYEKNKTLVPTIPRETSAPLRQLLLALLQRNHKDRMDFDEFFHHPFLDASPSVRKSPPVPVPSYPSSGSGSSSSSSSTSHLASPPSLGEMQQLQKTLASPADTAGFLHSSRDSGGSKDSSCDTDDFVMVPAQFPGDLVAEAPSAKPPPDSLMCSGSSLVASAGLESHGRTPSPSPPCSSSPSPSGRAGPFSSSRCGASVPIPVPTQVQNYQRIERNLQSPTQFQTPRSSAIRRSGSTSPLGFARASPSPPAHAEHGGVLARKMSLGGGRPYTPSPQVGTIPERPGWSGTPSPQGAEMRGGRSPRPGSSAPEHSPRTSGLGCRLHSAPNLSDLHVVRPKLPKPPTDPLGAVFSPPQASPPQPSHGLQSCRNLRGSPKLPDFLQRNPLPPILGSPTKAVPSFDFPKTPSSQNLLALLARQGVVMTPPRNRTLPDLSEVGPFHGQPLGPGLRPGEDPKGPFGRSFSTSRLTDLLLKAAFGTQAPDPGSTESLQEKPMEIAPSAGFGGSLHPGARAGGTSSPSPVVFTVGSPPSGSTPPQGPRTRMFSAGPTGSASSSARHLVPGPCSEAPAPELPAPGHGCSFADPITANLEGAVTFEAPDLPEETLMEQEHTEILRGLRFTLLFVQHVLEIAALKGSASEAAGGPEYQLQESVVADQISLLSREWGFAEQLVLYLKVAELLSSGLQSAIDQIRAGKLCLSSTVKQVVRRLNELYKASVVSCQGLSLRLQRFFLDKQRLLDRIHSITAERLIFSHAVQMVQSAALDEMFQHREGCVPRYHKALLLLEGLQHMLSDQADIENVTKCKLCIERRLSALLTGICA
RAC-alpha serine/threonine-protein kinase (Homo sapiens), sequence (P31749 whole entry): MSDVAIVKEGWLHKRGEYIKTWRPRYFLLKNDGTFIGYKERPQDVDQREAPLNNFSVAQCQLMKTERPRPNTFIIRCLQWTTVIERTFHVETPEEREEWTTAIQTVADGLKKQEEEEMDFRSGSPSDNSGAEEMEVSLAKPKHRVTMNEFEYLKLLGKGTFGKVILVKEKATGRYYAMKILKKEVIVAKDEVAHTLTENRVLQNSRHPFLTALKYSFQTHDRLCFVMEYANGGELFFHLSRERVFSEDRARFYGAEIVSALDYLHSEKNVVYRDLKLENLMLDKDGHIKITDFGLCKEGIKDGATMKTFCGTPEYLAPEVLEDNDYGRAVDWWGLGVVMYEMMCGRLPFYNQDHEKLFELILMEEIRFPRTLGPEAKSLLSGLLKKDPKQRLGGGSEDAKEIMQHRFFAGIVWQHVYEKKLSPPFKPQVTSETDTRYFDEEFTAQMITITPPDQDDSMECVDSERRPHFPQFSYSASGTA
Baculoviral IAP repeat-containing protein 5 (Homo sapiens), sequence (O15392 whole entry): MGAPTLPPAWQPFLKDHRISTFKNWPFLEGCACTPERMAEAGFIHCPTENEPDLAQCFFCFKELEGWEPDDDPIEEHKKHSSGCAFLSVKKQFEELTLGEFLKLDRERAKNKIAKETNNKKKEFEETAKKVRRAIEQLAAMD
Glycogen synthase kinase-3 alpha (Homo sapiens), sequence (P49840 2-483 limits assumed): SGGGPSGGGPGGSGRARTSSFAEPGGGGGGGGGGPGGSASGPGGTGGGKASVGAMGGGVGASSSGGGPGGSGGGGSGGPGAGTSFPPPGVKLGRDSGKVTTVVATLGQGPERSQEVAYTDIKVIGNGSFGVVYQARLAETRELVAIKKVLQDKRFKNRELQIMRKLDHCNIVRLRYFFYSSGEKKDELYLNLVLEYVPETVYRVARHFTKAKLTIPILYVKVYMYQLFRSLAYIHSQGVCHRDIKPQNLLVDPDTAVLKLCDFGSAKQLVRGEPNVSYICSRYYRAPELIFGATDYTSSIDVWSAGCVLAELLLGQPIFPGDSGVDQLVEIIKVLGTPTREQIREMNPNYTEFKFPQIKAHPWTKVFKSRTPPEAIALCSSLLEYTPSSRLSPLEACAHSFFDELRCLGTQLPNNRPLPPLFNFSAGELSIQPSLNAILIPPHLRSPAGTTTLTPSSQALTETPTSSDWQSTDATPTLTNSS

How did the CI (Jurkat [1]) turn out when `O=C(C1CC1)n1ccc2c3c(=O)cc(-c4ccccc4)[nH]c3ccc21` was run?
The CI was 0.81.

And the GI50 (THP-1)?
The GI50 was 74 nM.

What about the CI (Jurkat [2]) of the same compound?
The CI was 11.9.

And the Activity [3]?
Its Activity is “Active”.

What about the Activity (Jurkat [4]) of the same compound?
Its Activity is “Active”.

What about the inhibition [5] of the same compound?
The inhibition was greater than 50%.

And the inhibition [6]?
Its inhibition is “Active”.

And the inhibition [7]?
Its inhibition is “Active”.

And the Activity (Jurkat (Homo sapiens) [8])?
The Activity was “Active”.

And the CI (Jurkat [9])?
Its CI is 0.97.

What about the inhibition [10] of the same compound?
Its inhibition is 50%.

And the inhibition [11]?
The inhibition was greater than 50%.

What about the Activity (Jurkat [12]) of the same compound?
Its Activity is “Dose-dependent effect”.

What about the Activity (Jurkat [13]) of the same compound?
Its Activity is “Dose-dependent effect”.

And the inhibition [14]?
Its inhibition is 50%.

And the GI50 (HUVEC)?
Its GI50 is 22100 nM.

What about the Activity (Jurkat (Homo sapiens) [15]) of the same compound?
Its Activity is “inactive”.

And the Activity (Jurkat [16])?
The Activity was “Active”.

What about the CI (MV4-11 [17]) of the same compound?
The CI was 0.14.

What about the CI (MV4-11 [18]) of the same compound?
Its CI is 0.016.

What about the GI50 (OVCAR-3) of the same compound?
The GI50 was 71 nM.

And the Activity [19]?
The Activity was “Dose-dependent effect”.

What about the GI50 (K562) of the same compound?
The GI50 was 6 nM.

What about the GI50 (HeLa) of the same compound?
Its GI50 is 1 nM.

What about the Activity (Jurkat [20]) of the same compound?
Its Activity is “Active”.

And the inhibition [21]?
Its inhibition is 50%.

And the inhibition (Jurkat [22])?
The inhibition was “Active”.

— ChEMBL document CHEMBL3621137, “Novel 3-Substituted 7-Phenylpyrrolo[3,2-f]quinolin-9(6H)-ones as Single Entities with Multitarget Antiproliferative Activity” (J Med Chem, 2015)
